Reference: PubChem BioAssay
Active and inactive are the calls of the source. Rule as the data show it, unless noted: active = inhibition above about 30%; inactive = the rest.

What was measured:
[1] = Her2 expression decrease, cell viability multiplex – SKBR3 breast tumor cells, AlphaScreen, ATP viability, primary screen (AID 461;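 active = Her2 level under about 52% in both replicate screens, with viability over 70% of control, limit read from the data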;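 as to Her2 level: lower value means less Her2 protein in the cells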;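 as to viability: percent of carrier control wells set as 100% viability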); conditions: SKBR3 Her2 protein level, 18-24 h, measured here: SKBR3 viability, ATP luminescence, at 10 µM
[2] = target: Receptor tyrosine-protein kinase erbB-2 (Homo sapiens) (UniProt P04626); test: as above; conditions: 18-24 h, at 10 µM, stronger effect = lower value
Chain of Receptor tyrosine-protein kinase erbB-2 (Homo sapiens) (P04626 whole entry, looked up): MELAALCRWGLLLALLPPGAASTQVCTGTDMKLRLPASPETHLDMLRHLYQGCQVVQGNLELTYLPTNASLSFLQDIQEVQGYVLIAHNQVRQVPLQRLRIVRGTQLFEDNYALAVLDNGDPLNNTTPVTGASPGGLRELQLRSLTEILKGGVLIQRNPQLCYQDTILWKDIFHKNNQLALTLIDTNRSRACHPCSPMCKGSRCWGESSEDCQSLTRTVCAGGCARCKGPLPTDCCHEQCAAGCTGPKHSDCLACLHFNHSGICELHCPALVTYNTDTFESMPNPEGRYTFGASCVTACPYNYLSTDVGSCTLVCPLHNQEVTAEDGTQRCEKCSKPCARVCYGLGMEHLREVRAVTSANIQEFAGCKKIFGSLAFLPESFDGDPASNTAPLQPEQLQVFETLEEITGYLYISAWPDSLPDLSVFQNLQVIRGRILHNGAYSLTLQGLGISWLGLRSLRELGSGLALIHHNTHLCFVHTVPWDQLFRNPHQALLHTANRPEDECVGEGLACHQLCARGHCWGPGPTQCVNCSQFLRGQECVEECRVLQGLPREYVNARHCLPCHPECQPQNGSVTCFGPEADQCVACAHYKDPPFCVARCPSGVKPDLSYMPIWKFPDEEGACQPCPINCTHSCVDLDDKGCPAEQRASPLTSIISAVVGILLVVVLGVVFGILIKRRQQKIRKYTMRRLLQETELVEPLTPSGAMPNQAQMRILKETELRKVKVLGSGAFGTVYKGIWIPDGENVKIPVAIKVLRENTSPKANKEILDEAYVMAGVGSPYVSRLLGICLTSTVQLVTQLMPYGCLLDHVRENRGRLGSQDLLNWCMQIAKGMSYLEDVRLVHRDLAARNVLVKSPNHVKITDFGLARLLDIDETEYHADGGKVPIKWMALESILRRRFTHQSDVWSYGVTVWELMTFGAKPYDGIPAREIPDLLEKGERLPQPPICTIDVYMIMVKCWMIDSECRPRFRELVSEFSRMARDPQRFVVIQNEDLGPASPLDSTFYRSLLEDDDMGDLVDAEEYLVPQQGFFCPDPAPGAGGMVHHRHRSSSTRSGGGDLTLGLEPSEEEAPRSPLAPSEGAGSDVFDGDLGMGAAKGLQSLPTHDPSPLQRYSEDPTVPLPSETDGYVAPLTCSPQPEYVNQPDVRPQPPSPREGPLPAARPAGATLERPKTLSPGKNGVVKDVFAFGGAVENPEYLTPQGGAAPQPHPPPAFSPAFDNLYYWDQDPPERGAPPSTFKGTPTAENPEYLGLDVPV

[3] = reduced viability of SK-BR-3 breast cancer cells – cell-based, 24 h, human, pilot screen (AID 572;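 active = viability at or below 10% of carrier control in both of two separate runs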;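 also: compound exposure lasted between 18 and 24 h rather than exactly 24 h; 100% = carrier-treated control wells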); conditions: SK-BR-3 viability, CellTiter-Glo luminescence, at 10 µM, stronger effect = lower value
[4] = HUVEC growth inhibition – cell-based, human, primary screen (AID 575;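 active = viability at or below 30% in both replicate assays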;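 also: 100% = median of untreated cell wells with 0.1% DMSO on each plate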); conditions: HUVEC proliferation, CellTiter-Glo luminescence, 72 h; at 10 µM; stronger effect = lower value
In short: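 Test system – primary HUVEC, no more than 12 passages · Dosing – one dose, 10 µM final, 0.1% DMSO · Times – 72 h treatment at 37 °C · Measured by – ATP-based CellTiter-Glo luminescent read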

[5] = H69AR cell proliferation blockers – human, duplicate replicates, primary screen (AID 580;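 active = viability at or under a set limit in both replicates, limit being median viability minus 3 SD, cut at about 48% in these data, passing the limit was not always enough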;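 also: 100% = mean luminescence of untreated wells and 0% = no signal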); conditions: H69AR lung tumor cells viability, ATP luminescence, 72 h; at 10 µM; stronger effect = lower value
[6] = MRP1 drug-resistance reversers in H69AR cells – cell-based, doxorubicin co-treatment, pilot screen (AID 601;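 active = viability loss from added drug above about 55%, and viability with drug at most 40%, in both replicates, limit read from the data, passing the limit was not always enough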); conditions: CellTiter-Glo, 72 h, at 10 µM; for differential viability (reversal): stronger effect = higher value
[7] = yeast transport mutant growth inhibition pilot in 384-well plates, post-Golgi transport modulator project (AID 636; in the data active = inhibition above about 31%); conditions: absorbance 615 nm, about 18 h, stronger effect = higher value
[8] = growth suppression of yeast trafficking mutant, preliminary HTS, modulators of trafficking downstream of Golgi apparatus project, 1536-format plate, OD 615 nm (AID 637); conditions: yeast transport mutant growth, absorbance 615 nm, 18 h; stronger effect = higher value
[9] = H69AR cells + 2 uM doxorubicin, measured here: viability with 2 uM doxorubicin, stronger effect = lower value
[10] = H69AR cells, compound alone cytotoxicity

Row | SMILES | viability [1] [%] | Her2 level [2] | viability [3] | viability [4] | viability [5] | differential viability (reversal) ([6]; H69AR cells + 2 uM doxorubicin) | viability [6, 9] [%] | viability [6, 10] [%] | inhibition [7] | inhibition [8]
1 | CCN1C(=O)OC2(CCCCC2)C1(C)O (stereo not given) | 107 | 93.5% (inactive) | 107% (inactive) | 101% (inactive) | 105% (inactive) | 11.4% (inactive) | 94.1 | 105 | 0.13% (inactive) | -7.27% (inactive)
2 | CC1CN(C(=O)c2cc3cc(Cl)cc(Cl)c3oc2=O)CC(C)O1 (stereo not given) | 83.5 | 102% (inactive) | 83.5% (inactive) | 96.8% (inactive) | 92.4% (inactive) | 4.73% (inactive) | 87.7 | 92.4 | -3.47% (inactive) | 23.8% (inactive)
3 | Cc1oc2nc(SCCCC(=O)NCCCO)nc(N)c2c1C | 91.5 | 85% (inactive) | 91.5% (inactive) | 103% (inactive) | 107% (inactive) | 7.75% (inactive) | 98.8 | 107 | -0.79% (inactive) | 4.75% (inactive)
4 | CC(Oc1ccc(Cl)cc1Cl)c1nc(-c2ccc(NC(=O)c3cccnc3)cc2)no1 (stereo not given) | 93.5 | 74.5% (inactive) | 93.5% (inactive) | 55% (inactive) | 8.04% (active) | -10.7% (inactive) | 18.8 | 8.04 | 0% (inactive) | 22.2% (inactive)
5 | O=C(CNC(=O)c1ccccc1C(=O)O)c1ccccc1 | 128 | 79.5% (inactive) | 128% (inactive) | 100% (inactive) | 90% (inactive) | 7.15% (inactive) | 82.8 | 90 | 2.6% (inactive) | -0.49% (inactive)
6 | CC1(C)OC(=O)C(=CNC(CCC(N)=O)C(=O)O)C(=O)O1 (stereo not given) | 100 | 110% (inactive) | 100% (inactive) | 109% (inactive) | 86.2% (inactive) | -14.4% (inactive) | 101 | 86.2 | 6.49% (inactive) | 5.4% (inactive)
7 | CCN(c1c(C)n(C)n(-c2ccccc2)c1=O)S(C)(=O)=O | 98.5 | 79.5% (inactive) | 98.5% (inactive) | 102% (inactive) | 95.6% (inactive) | 6.92% (inactive) | 88.7 | 95.6 | -6.76% (inactive) | 4.29% (inactive)
8 | CCOc1ccc(C2CC(c3cccc(C)c3)n3ncnc3N2)cc1 (stereo not given) | 101 | 100% (inactive) | 101% (inactive) | 94% (inactive) | 111% (inactive) | 18% (inactive) | 93.1 | 111 | 1.41% (inactive) | -3% (inactive)
9 | O=C(CN1C(=O)CSC1=O)Nc1ccc(N2CCOCC2)cc1 | 96.5 | 122% (inactive) | 96.5% (inactive) | 88.1% (inactive) | 101% (inactive) | 5.88% (inactive) | 94.7 | 101 | 1.07% (inactive) | 16.4% (inactive)
10 | COc1ccc(C(=O)CSc2nnc(C3CCCCC3)n2N)c(OC)c1 | 91.5 | 105% (inactive) | 91.5% (inactive) | 119% (inactive) | 83.3% (inactive) | 2% (inactive) | 81.3 | 83.3 | -4% (inactive) | -6.23% (inactive)
11 | O=C(NCCCN1CCOCC1)C1CC(=O)N(CCc2ccccc2)C1 (stereo not given) | 104 | 89% (inactive) | 104% (inactive) | 84.1% (inactive) | 94.8% (inactive) | 7.94% (inactive) | 86.9 | 94.8 | -3.68% (inactive) | -1.29% (inactive)
12 | COc1ccc(S(=O)(=O)n2ccnc2)c2cccnc12 | 94.5 | 110% (inactive) | 94.5% (inactive) | 90.7% (inactive) | 96.1% (inactive) | -0.965% (inactive) | 97.1 | 96.1 | -2.13% (inactive) | -4.1% (inactive)
13 | C/C(N)=C(/C#N)C(=O)CSc1nnc(Nc2cccc(C)c2)s1 | 114 | 79% (inactive) | 114% (inactive) | 77.5% (inactive) | 83.8% (inactive) | 7.75% (inactive) | 76 | 83.8 | -2% (inactive) | 0.65% (inactive)
14 | COc1ccc(C2(CN(C(C)=O)C(C)=O)CCCC2)cc1OC | 89.5 | 93% (inactive) | 89.5% (inactive) | 114% (inactive) | 90.4% (inactive) | 1.69% (inactive) | 88.7 | 90.4 | -4.8% (inactive) | -4.92% (inactive)
15 | NCCN1CCN(CCN)CC1 | 106 | 77% (inactive) | 106% (inactive) | 84.6% (inactive) | 93.7% (inactive) | 12.2% (inactive) | 81.4 | 93.7 | -3.87% (inactive) | 2.38% (inactive)
16 | CCOC(=O)C1CCN(C(c2cc3cc(C)cc(C)c3[nH]c2=O)c2nnnn2C2CCCCC2)CC1 (stereo not given) | 69.5 | 80% (inactive) | 69.5% (inactive) | 57.3% (inactive) | 62.8% (inactive) | 5.56% (inactive) | 57.2 | 62.8 | -2.6% (inactive) | 2.38% (inactive)
17 | Cn1c(=O)c2c(-c3ccccc3)n(CCCN3CCOCC3)cc2n(C)c1=O | 77.5 | 98.5% (inactive) | 77.5% (inactive) | 69.7% (inactive) | 82.2% (inactive) | 10.4% (inactive) | 71.9 | 82.2 | 2.21% (inactive) | -4.29% (inactive)
18 | COC(=O)c1oc2ccc(Br)cc2c1NC(=O)CN1CCN(C)CC1 | 92.5 | 100% (inactive) | 92.5% (inactive) | 101% (inactive) | 96.6% (inactive) | 16.2% (inactive) | 80.3 | 96.6 | 1.18% (inactive) | 0.55% (inactive)
19 | CC(C(=O)N1CCOCC1)N1c2cccc3cccc(c23)S1(=O)=O (stereo not given) | 101 | 91.5% (inactive) | 101% (inactive) | 100% (inactive) | 93.5% (inactive) | 0.905% (inactive) | 92.6 | 93.5 | -2.76% (inactive) | 5.57% (inactive)
20 | CCOC(=O)C1CCN(c2c(NCCCN(CC)c3ccccc3)c(=O)c2=O)CC1 | 83.5 | 86.5% (inactive) | 83.5% (inactive) | 91.9% (inactive) | 81.1% (inactive) | 8.21% (inactive) | 72.9 | 81.1 | -1.18% (inactive) | 0.18% (inactive)
21 | CCC(=O)N(CCCN(C)C)c1nc(-c2cc(OC)ccc2OC)cs1 | 93.5 | 87.5% (inactive) | 93.5% (inactive) | 78.2% (inactive) | 84.6% (inactive) | 11.2% (inactive) | 73.3 | 84.6 | -5.2% (inactive) | 5.08% (inactive)
22 | Cc1ccc(C2N(c3ccc(Cl)c(Cl)c3)C(=O)C3CCCN32)o1 (stereo not given) | 99 | 82.5% (inactive) | 99% (inactive) | 78.7% (inactive) | 96.2% (inactive) | 6.78% (inactive) | 89.4 | 96.2 | -1.45% (inactive) | 0.32% (inactive)
23 | COc1ccc(OC)c(CNC(=O)COc2cc(=O)n(C)c3ccccc23)c1 | 82 | 86.5% (inactive) | 82% (inactive) | 105% (inactive) | 88% (inactive) | 2.97% (inactive) | 85 | 88 | 2.31% (inactive) | -4.67% (inactive)
24 | Cc1cc(NCCN2CCCCC2)n2c(nc3ccccc32)c1C#N | 87.5 | 65.5% (inactive) | 87.5% (inactive) | 96.2% (inactive) | 85.1% (inactive) | -7.47% (inactive) | 92.6 | 85.1 | -5.6% (inactive) | 4.1% (inactive)
25 | Cc1ccnc(SCCn2c(N3CCCCC3)nc3c2c(=O)n(C)c(=O)n3C)n1 | 76.5 | 88.5% (inactive) | 76.5% (inactive) | 93.9% (inactive) | 91.2% (inactive) | 3% (inactive) | 88.2 | 91.2 | -5.66% (inactive) | -3% (inactive)
26 | COc1ccc(OCC(=O)N2CCN(C(=O)Cc3ccccc3)CC2)cc1 | 90 | 96% (inactive) | 90% (inactive) | 101% (inactive) | 84.6% (inactive) | -12.1% (inactive) | 96.7 | 84.6 | 0% (inactive) | 23.2% (inactive)
27 | CC(C)c1cc(C(=O)NCc2ccco2)no1 | 101 | 99.5% (inactive) | 101% (inactive) | 84.3% (inactive) | 80.4% (inactive) | 5.93% (inactive) | 74.5 | 80.4 | 0.13% (inactive) | -2.83% (inactive)
28 | Cc1nc(/N=C\N(C)C)sc1C(=O)Nc1ccccc1 | 93 | 82% (inactive) | 93% (inactive) | 100% (inactive) | 96.2% (inactive) | 1.87% (inactive) | 94.3 | 96.2 | -5.81% (inactive) | -8% (inactive)
29 | Cc1nc2ccccc2c(=O)n1/N=C/c1ccncc1 | 95 | 99.5% (inactive) | 95% (inactive) | 105% (inactive) | 103% (inactive) | 12.4% (inactive) | 91.1 | 103 | -6.13% (inactive) | -1.94% (inactive)
